PMC548356 (Nucleic Acids Research, 2005)
pIC50, pKi: −log10 of the molar value. Where two headings read alike, the source gives them in different places.

Columns and labels:
Poa1p [1] = target: T1, Poa1p (Saccharomyces cerevisiae, UniProt P38218); assay: Inhibition of Appr1p phosphatase activity of Poa1p; type: biochemical
T1 sequence (P38218 1-177): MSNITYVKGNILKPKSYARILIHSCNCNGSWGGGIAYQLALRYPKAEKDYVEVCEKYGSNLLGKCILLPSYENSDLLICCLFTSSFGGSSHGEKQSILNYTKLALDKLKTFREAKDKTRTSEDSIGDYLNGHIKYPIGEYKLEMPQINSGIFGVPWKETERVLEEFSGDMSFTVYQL
Procedure, shortened: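 Candidate inhibitors were first surveyed at 10 mM under two conditions: 8 nM Poa1p with 26 nM Appr1p for 1 h, and 35 nM Poa1p with 5 μM Appr1p for 2 h. IC50 was then obtained by titrating inhibitor concentration with 35 nM Poa1p and 5 μM Appr1p for 2 h. Readout was radiolabeled Appr1p conversion, separated by TLC.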

Hal2p [2] = assay: Inhibition of Appr1p phosphatase activity of Hal2p; type: biochemical, Saccharomyces cerevisiae; details: Appr1p well below KM; data not shown
Procedure, shortened: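 Purified His6-Hal2p at 104 nM was mixed with 5 nM Appr1p and each potential inhibitor at 10 mM. Incubation lasted long enough to convert ~50% of substrate without inhibitor. Labeled product was resolved by PEI-cellulose TLC and quantified by phosphorimaging.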

yeast crude extracts = assay: Appr1p processing activity of yeast crude extracts; type: biochemical, Saccharomyces cerevisiae; details: for extract amount by which Appr1p is 50% processed: 17 nM Ap*pr1p, 1 h, 30°C
Procedure, shortened: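 Yeast strains (BY4741 background: wild type, poa1, hal2, and the double deletion) were grown to A600 1.0, washed in cold water, stored at −70°C and lysed with glass beads. Extracts were assayed in 5-fold serial dilutions (starting 16, 29, 23 and 21 μg respectively) with 17 nM Ap*pr1p for 1 h at 30°C. Reactions were phenol:chloroform-treated and resolved on PEI-cellulose TLC.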

Poa1p [3] = target: T1, Poa1p; assay: KI for ADP-ribose by the method of Dixon; type: biochemical
Procedure, shortened: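 Ap*pr1p hydrolysis by 43 nM Poa1p at four fixed Appr1p concentrations (1–25 μM) with ADP-ribose 0–300 μM. Initial-rate inverses plotted against [ADP-ribose]; resulting slopes replotted against 1/[Appr1p]. KI derived from the secondary slope (KM/(Vmax·KI)) using known KM and Vmax for Appr1p. All fits by linear regression.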

Hal2p [4] = assay: Appr1p phosphatase and pAp phosphatase assay, steady-state kinetics of Hal2p; type: biochemical, Saccharomyces cerevisiae; details: for Km / kcat: substrate of Hal2p, 30°C, pH 7.5
Poa1p [5] = target: T1, Poa1p; assay: Appr1p phosphatase assay, steady-state kinetics of Poa1p; type: biochemical
[6] = read-out: Inhibition in survey at 10 mM competitor (IC50), 10 mM competitor, 8 nM Poa1p, 26 nM Appr1p, 1 h, and 35 nM Poa1p, 5 μM Appr1p, 2 h
[7] = substrate of Poa1p, 30°C, pH 7.5, 21 nM Poa1p

pIC50 (Poa1p [1]; [6]) | pIC50 (Poa1p [1]; 35 nM Poa1p, 5 μM Appr1p, 2 h) | Inhibition of Appr1p phosphatase activity of Hal2p (in words) (Hal2p [2]) | Compound | other results
< 2.00 |  |  | Nc1ncnc2c1ncn2[C@@H]1O[C@H](CO)[C@@H](O)[C@H]1OP(=O)(O)O [2′pA] | 
 | < 2.00 | inhibited | Nc1ncnc2c1ncn2[C@@H]1O[C@H](CO)[C@@H](OP(=O)(O)O)[C@H]1O [3′pA] | 
< 2.00 |  |  | Nc1nc2c(ncn2[C@@H]2O[C@H](CO)[C@@H](OP(=O)(O)O)[C@H]2O)c(=O)[nH]1 [3′pG] | Inhibition of phosphatase activity remaining in poa1-Δ extract (in words) (yeast crude extracts; poa1-Δ extract, data not shown): inhibited
< 2.00 |  |  | Nc1ncnc2c1ncn2[C@@H]1O[C@H](COP(=O)(O)O)[C@@H](O)[C@H]1O [5′pA, AMP] | 
 | < 2.00 |  | Nc1ncnc2c1ncn2[C@@H]1O[C@H](COP(=O)(O)OP(=O)(O)O)[C@@H](O)[C@H]1O [ADP] | 
< 2.00 |  | inhibited | Nc1ncnc2c1ncn2[C@@H]1O[C@H](COP(=O)(O)O)[C@@H](OP(=O)(O)O)[C@H]1O [pAp] | preference of Hal2p for pAp relative to Appr1p (Hal2p [4]; as measured by kcat/KM values): 10^4 fold; Km (Hal2p [4]): 0.1 µM; kcat (Hal2p [4]): 0.9 s⁻¹; Poa1p phosphatase activity on substrate (in words) (Poa1p [5]; conditions where a turnover of 0.005 min^−1 (0.3% of the activity with Appr1p) should be easily observed): no detectable activity

Further lines, the compound ahead of its results:

Compound | pIC50 (Poa1p [1]; [6]) | pIC50 (Poa1p [1]; 35 nM Poa1p, 5 μM Appr1p, 2 h) | Inhibition of Appr1p phosphatase activity of Hal2p (in words) (Hal2p [2]) | other results
Nc1ccn([C@@H]2O[C@H](CO)[C@@H](O)[C@H]2OP(=O)(O)O)c(=O)n1 [2′pC] |  | < 2.00 |  | 
Nc1nc2c(ncn2[C@@H]2O[C@H](CO)[C@@H](O)[C@H]2OP(=O)(O)O)c(=O)[nH]1 [2′pG] | < 2.00 |  | inhibited | 
Nc1ccn([C@@H]2O[C@H](CO)[C@@H](OP(=O)(O)O)[C@H]2O)c(=O)n1 [3′pC] | < 2.00 |  |  | 
Nc1ncnc2c1ncn2[C@@H]1O[C@H](COP(=O)(O)OP(=O)(O)OC[C@H]2OC(O)[C@H](O)[C@@H]2O)[C@@H](O)[C@H]1O (stereo partly drawn) [ADPR, ADP-ribose] |  | 4.52 | inhibited | pKi (Poa1p [3]; 43 nM Poa1p, varied Appr1p and ADP-ribose (0–300 μM), Dixon plot): 4.77; mode of inhibition (Poa1p [3]; plots of inverse initial rates versus inhibitor concentration): classical competitive inhibition
Nc1ncnc2c1ncn2[C@@H]1O[C@H](COP(=O)(O)OP(=O)(O)OC[C@H]2O[C@@H](n3cnc4c(N)ncnc43)[C@H](O)[C@@H]2O)[C@@H](O)[C@H]1O [AppA] |  | 3.00 |  | 
Nc1ncnc2c1ncn2[C@@H]1O[C@H](COP(=O)(O)OP(=O)(O)OC[C@H]2O[C@H](OP(=O)(O)O)[C@H](O)[C@@H]2O)[C@@H](O)[C@H]1O [Appr1p, ADP-ribose-1″-phosphate] |  |  |  | Km (Hal2p [4]): 74 µM; kcat (Hal2p [4]): 0.0533 s⁻¹; preference of Poa1p for Appr1p relative to pAp (Poa1p [5]; as measured by observed rates): at least 340 fold; kcat/KM difference in favor of Poa1p over Hal2p (Poa1p [5]; substrate Appr1p): 14 fold; lower KM of Poa1p relative to Hal2p (Poa1p [5]; substrate Appr1p): ~25 fold; Km (Poa1p [5]; [7]): 2.8 µM; kcat (Poa1p [5]; [7]): 0.0283 s⁻¹; extract amount by which Appr1p is 50% processed (yeast crude extracts; hal2-Δ extract): 1.2 µg; extract amount by which Appr1p is 50% processed (yeast crude extracts; poa1-Δ extract): 33 µg; extract amount by which Appr1p is 50% processed (yeast crude extracts; poa1-Δ, hal2-Δ double mutant extract): 20 µg; extract amount by which Appr1p is 50% processed (yeast crude extracts; wild-type extract): 1.8 µg
NC(=O)c1ccc[n+]([C@H]2O[C@@H](COP(=O)([O-])OP(=O)(O)OC[C@H]3O[C@@H](n4cnc5c(N)ncnc54)[C@H](OP(=O)(O)O)[C@@H]3O)[C@H](O)[C@@H]2O)c1 [NADP] |  | 2.70 | inhibited | 
NC(=O)c1ccc[n+]([C@@H]2O[C@H](COP(=O)([O-])OP(=O)(O)OC[C@H]3O[C@@H](n4cnc5c(N)ncnc54)[C@H](O)[C@@H]3O)[C@@H](O)[C@H]2O)c1 [NAD] |  | 2.82 |  | 
O=P(O)(O)OC[C@H]1OC(O)(CO)[C@@H](O)[C@@H]1O (stereo partly drawn) [fructose-6p] | < 2.00 |  |  | 
O=P(O)(O)O[C@H]1O[C@H](CO)[C@@H](O)[C@H](O)[C@H]1O [glucose-1p] | < 2.00 |  |  | 
O=C[C@H](O)COP(=O)(O)O [glyceraldehyde-3p] | < 2.00 |  |  | 
O=P(O)(O)O[C@H]1O[C@H](CO)[C@@H](O)[C@H]1O [ribose-1p] | < 2.00 |  |  | 
O=C[C@H](O)[C@H](O)[C@H](O)COP(=O)(O)O [ribose-5p, ribose 5-phosphate] |  |  | inhibited | pIC50 (Poa1p [1]): < 2.00
